This note sets out measurements from ChEMBL document CHEMBL4715734, “Discovery of the Potent and Selective M1 PAM-Agonist N-[(3R,4S)-3-Hydroxytetrahydro-2H-pyran-4-yl]-5-methyl-4-[4-(1,3-thiazol-4-yl)benzyl]pyridine-2-carboxamide (PF-06767832): Evaluation of Efficacy and Cholinergic Side Effects” (J Med Chem, 2016).

The nature of data set [1]: Toxicity in dog assessed as induction of mucoid feces at 15 mg/kg, po using spray-dried dispersion formulation. It counts as organism-based, Canis lupus familiaris. Particulars: in vivo; call rule not given here.
In data set [2] the target is T1, Muscarinic acetylcholine receptor M2 (Homo sapiens, UniProt P08172).
T1 sequence (P08172 whole entry): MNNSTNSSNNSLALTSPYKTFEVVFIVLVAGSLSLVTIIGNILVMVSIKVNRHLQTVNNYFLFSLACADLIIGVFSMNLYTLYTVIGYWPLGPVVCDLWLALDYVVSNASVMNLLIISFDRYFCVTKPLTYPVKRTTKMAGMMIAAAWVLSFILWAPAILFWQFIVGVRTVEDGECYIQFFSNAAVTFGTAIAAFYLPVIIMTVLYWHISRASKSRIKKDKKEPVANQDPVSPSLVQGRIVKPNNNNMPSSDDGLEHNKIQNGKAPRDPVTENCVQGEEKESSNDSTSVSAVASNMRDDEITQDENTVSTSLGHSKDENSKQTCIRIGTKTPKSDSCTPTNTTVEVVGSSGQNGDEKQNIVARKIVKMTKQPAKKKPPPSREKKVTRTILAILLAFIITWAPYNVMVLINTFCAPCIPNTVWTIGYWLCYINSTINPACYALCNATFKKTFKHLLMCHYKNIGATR
Briefly: Positive allosteric modulation of human recombinant muscarinic M2 receptor stably expressed in HEK cells assessed as increase in ACh-induced cAMP accumulation up to 10 uM measured after 10 mins by GloSensor cAMP Assay. Format: cell-based.

Data set [3] can be described thus: Fraction unbound in rat brain. Format: ADME, cell-free.
Data set [4] has as its target Muscarinic acetylcholine receptor M3 (Homo sapiens, UniProt P20309). Briefly: Positive allosteric modulation of human recombinant muscarinic M3 receptor stably expressed in CHO cells assessed as increase in Ach-induced accumulation of intracellular calcium level upto 10 uM incubated for 10 mins followed by addition of Ach at EC20 concentration by Fluo-8AM dye based FLIPR TETRA method.

Data set [5] is described as follows: Unbound brain concentration in amphetamine-induced C57BL/6J mouse model of hyperlocomotion at 0.32 mg/kg, sc measured after 1 hr. Format: ADME, organism-based. Particulars: in vivo. Summed up:
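Satellite PK animals from the mouse aLMA study, N=2/dose. Dosed subcutaneously with a solution in 5/15/80 DMSO/Solutol/water. Plasma and brain were sampled at T = 1 h.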

Data set [6] can be described thus: Unbound brain concentration in CD-1 mouse at 10 mg/kg, sc measured after 2 hrs by LC-MS/MS analysis. Format: ADME, organism-based. The note with it: in vivo.
Data set [7] has as its target T2, Muscarinic acetylcholine receptor M4 (Homo sapiens, UniProt P08173).
T2 sequence (P08173 whole entry): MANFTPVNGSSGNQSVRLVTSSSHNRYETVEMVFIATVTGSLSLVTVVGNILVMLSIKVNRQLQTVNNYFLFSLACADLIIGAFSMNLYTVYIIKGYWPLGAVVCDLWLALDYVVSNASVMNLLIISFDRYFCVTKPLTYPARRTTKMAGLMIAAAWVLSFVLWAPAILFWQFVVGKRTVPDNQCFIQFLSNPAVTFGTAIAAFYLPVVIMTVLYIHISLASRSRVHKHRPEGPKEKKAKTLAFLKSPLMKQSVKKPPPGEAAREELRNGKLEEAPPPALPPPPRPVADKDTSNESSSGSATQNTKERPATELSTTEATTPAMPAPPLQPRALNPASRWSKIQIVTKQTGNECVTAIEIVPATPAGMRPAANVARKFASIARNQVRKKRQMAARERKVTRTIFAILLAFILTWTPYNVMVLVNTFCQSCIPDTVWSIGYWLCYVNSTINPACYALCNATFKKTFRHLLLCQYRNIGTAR
In words: Positive allosteric modulation of human recombinant muscarinic M4 receptor stably expressed in HEK cells assessed as increase in ACh-induced cAMP accumulation up to 10 uM measured after 10 mins by GloSensor cAMP Assay. It counts as cell-based. For orientation: Changes in cAMP serve as a functional read-out for many G protein-coupled receptors.

Data set [8] can be described thus: Clearance in dog at 0.1 mg/kg, iv administered as single bolus dose. It counts as ADME, organism-based, Canis lupus familiaris. Particulars: in vivo.
A short description of data set [9]: Toxicity in dog assessed as salivation at 15 mg/kg, po using spray-dried dispersion formulation. The note with it: in vivo. Format: organism-based, Canis lupus familiaris.
Data set [10] can be described thus: Ratio of AUC monkey brain to fAUC in monkey plasma. It counts as ADME, cell-free, Macaca mulatta. Particulars: rhesus monkey, in vivo.
Data set [11] addresses T3, Muscarinic acetylcholine receptor M5 (Homo sapiens, UniProt P08912).
T3 sequence (P08912 whole entry): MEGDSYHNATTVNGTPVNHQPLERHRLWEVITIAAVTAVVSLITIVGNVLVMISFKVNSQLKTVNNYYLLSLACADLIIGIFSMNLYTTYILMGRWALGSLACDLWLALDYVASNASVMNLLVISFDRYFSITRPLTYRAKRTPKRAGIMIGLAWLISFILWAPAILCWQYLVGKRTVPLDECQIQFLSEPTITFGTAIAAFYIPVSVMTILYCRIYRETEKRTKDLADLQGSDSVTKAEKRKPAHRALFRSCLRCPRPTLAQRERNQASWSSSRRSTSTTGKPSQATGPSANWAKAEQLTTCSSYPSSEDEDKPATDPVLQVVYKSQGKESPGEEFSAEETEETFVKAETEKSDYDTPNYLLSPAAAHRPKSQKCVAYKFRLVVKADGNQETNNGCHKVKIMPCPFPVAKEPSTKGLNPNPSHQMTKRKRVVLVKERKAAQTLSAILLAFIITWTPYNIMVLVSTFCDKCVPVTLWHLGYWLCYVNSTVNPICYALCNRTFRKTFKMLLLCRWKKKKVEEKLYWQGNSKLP
Briefly: Positive allosteric modulation of human recombinant muscarinic M5 receptor stably expressed in CHO cells assessed as increase in Ach-induced accumulation of intracellular calcium level upto 10 uM incubated for 10 mins followed by addition of Ach at EC20 concentration by Fluo-8AM dye based FLIPR TETRA method. For orientation: A change in cytosolic calcium serves as a functional read-out for many receptors and channels.

Data set [12] is described as follows: Fraction unbound in Beagle dog plasma. It counts as ADME, Canis lupus familiaris.
Data set [13] concerns the target T2, Muscarinic acetylcholine receptor M4. In words: Agonist activity at human recombinant muscarinic M4 receptor stably expressed in HEK cells assessed as increase in cAMP accumulation up to 10 uM measured after 10 mins by GloSensor cAMP Assay. Format: cell-based.
In data set [14] the target is T1, Muscarinic acetylcholine receptor M2. Briefly: Positive allosteric modulation of muscarinic M2 receptor (unknown origin) assessed as increase in ACh-induced displacement of [3H]-NMS from M2 receptor. Summed up:
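Cell lines expressing M2 or M3 were used for [3H]NMS binding. Inhibition of binding by ACh was measured in the presence of fixed compound concentrations of 10, 3, 1, 0.3, 0.1 and 0 µM.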
For orientation: Displacement assays read how much labelled ligand stays bound in the presence of the test substance.

A short description of data set [15]: fCmax in dog at 45 mg/kg, po using spray-dried dispersion formulation. Format: ADME, organism-based, Canis lupus familiaris. The note with it: in vivo.
Data set [16] can be described thus: fCmax in dog at 15 mg/kg, po using spray-dried dispersion formulation. Format: ADME, organism-based, Canis lupus familiaris. Particulars: in vivo.
Data set [17] is described as follows: Toxicity in male Beagle dog assessed as change in CV end points at 0.3 mg/kg, po by telemetry. Format: organism-based, Canis lupus familiaris. Particulars: in vivo. In outline: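 Crossover telemetry study in dogs at three oral doses (0.3, 1 and 3 mg/kg), N=4. Endpoints were blood pressure, maximum systolic left ventricular pressure, LV +dP/dt max, activity, heart rate, and RR, QT and QTc intervals, followed up to 9 h post dose.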

Data set [18] in a line: Oral bioavailability in dog at 0.5 mg/kg. Format: ADME, organism-based, Canis lupus familiaris. The note with it: in vivo.
Data set [19] deals with cGMP-dependent 3',5'-cyclic phosphodiesterase (Homo sapiens, UniProt O00408). Briefly: Inhibition of PDE2A (unknown origin).

A word on the clearance: it is the volume of plasma or blood freed of the substance per unit of time. The term bioavailability denotes dose-corrected exposure relative to a reference, in per cent. What is called IC50 is the concentration that inhibits the measured activity by half.

Chain of cGMP-dependent 3',5'-cyclic phosphodiesterase (O00408 whole entry): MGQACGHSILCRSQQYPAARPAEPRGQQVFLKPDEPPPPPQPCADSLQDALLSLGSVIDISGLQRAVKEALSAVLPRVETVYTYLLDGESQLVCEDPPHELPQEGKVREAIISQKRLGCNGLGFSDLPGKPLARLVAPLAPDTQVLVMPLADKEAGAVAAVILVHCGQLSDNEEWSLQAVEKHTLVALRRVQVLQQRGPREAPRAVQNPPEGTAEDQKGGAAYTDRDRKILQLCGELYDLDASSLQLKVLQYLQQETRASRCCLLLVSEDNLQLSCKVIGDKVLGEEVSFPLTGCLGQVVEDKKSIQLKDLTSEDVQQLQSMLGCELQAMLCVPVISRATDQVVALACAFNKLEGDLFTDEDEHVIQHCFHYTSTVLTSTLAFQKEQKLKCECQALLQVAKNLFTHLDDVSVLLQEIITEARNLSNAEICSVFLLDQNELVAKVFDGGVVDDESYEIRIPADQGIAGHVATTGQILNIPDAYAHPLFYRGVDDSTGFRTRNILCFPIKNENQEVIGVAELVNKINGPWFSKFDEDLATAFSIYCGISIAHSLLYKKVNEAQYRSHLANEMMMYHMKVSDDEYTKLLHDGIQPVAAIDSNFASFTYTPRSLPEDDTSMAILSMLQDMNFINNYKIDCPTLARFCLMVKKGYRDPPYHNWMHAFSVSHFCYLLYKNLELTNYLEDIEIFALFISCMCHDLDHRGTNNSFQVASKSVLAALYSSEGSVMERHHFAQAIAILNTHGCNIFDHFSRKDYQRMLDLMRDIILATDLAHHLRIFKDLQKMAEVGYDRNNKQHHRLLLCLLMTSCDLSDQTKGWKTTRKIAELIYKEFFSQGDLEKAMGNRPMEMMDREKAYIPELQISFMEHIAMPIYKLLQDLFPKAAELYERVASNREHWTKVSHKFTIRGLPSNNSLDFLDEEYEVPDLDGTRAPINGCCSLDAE
Chain of Muscarinic acetylcholine receptor M3 (P20309 whole entry): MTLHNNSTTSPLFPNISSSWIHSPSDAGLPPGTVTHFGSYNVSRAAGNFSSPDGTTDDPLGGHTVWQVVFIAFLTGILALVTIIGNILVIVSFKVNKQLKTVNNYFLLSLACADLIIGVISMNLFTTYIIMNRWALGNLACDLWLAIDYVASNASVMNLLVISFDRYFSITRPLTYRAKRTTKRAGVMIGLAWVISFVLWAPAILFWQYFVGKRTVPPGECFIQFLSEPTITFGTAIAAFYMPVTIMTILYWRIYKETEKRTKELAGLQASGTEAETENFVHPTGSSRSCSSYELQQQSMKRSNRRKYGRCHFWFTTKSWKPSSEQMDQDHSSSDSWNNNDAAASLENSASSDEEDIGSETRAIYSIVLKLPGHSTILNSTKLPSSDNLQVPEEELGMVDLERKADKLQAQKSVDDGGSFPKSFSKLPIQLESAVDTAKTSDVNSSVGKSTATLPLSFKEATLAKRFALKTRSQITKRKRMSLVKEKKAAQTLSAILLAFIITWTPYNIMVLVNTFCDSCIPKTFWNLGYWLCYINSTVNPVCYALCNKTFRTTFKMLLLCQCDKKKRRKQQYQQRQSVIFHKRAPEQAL

`Cc1cnc(C(=O)N[C@H]2CCOC[C@@H]2O)cc1Cc1ccc(-c2cscn2)cc1`: the Activity entry in [1] is given as “Toxic”; in data set [2] it was “Not Active”; in data set [4] it was “Not Active”; in data set [7] it was “Not Active”; in data set [9], “Toxic”; in data set [11], “Not Active”. Besides, the Activity result is reported as “Not Active” in data set [13], “Not Active” in [14] and “Non-Toxic” in data set [17]. The figures for the Fu in data set [3] and in data set [12] were 4% and 8.1%, respectively. Besides, the “Drug uptake(free)” value in data set [5] amounted to 6.38 nM; in data set [6] it was 195 nM. Also, the clearance in data set [8] was found to be 2.73 mL/min/kg. Further, the “Ratio AUC” value in data set [10] was determined as 0.41. Further, the values for the fCmax in [15] and in [16] were 952 nM and 1050 nM, respectively. The compound also registered a bioavailability in data set [18] of 43%. Besides, in [19], 3.09 µM corresponded to half-maximal inhibition (IC50).
